Counter-ions that a name gives are not always drawn.
Key:
healthy volunteers = details: cited from earlier work; for pupil diameter after single instillation: healthy subjects, ref 37 (Lee et al.)
[1] = test system: corneal endothelial cells; format: in vivo, human; details: after instillation, days 1 and 8; none developed grade 3
healthy adult men = assay: Adverse events; format: in vivo, human; details: 8-day twice-daily instillation
Method in brief: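 Healthy adult men, 3 × 3 crossover: three 8-day phases separated by drug-free intervals of at least 5 days. One drop of test eye drop was given in both eyes twice daily (09:00, 21:00), with morning dose only on day 8. Subjects were inpatients from day −1 to day 9. AEs and ADRs were tallied as number and percentage of subjects.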

[2] = test system: palpebral and bulbar conjunctivae; assay: Palpebral and bulbar conjunctival hyperemia grading by slit lamp microscope; format: in vivo, human; details: day 1, score – = 0, + = 1, 2+ = 2, 3+ = 3; for palpebral conjunctival hyperemia mean ± SD grade score: administration phase 1
Method in brief: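 Conjunctival hyperemia was graded: – no or physiologic findings; + several vasodilatations; 2+ multiple or limbal vasodilatation; 3+ whole conjunctiva. Change from baseline per phase was averaged over both eyes and analysed by marginal model, n = 17–18.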

[3] = test system: healthy adults and patients with glaucoma; details: cited from earlier work

morphologic changes in corneal endothelial cells (grade) [1]	palpebral conjunctival hyperemia mean ± SD grade score ([2]; 15 min post-instillation)	palpebral conjunctival hyperemia mean ± SD grade score ([2]; 1 h post-instillation)	bulbar conjunctival hyperemia mean ± SD grade score ([2]; 1 h post-instillation)	Compound	pupil diameter after single instillation (healthy volunteers)	effect on pupil (healthy volunteers; healthy volunteers)	subjects with ADRs (healthy adult men)	subjects with AEs (healthy adult men)	subjects with conjunctival hyperemia as ADR (healthy adult men)	subjects with conjunctival hyperemia as AE (healthy adult men)	time of peak of transient conjunctival hyperemia after instillation [3]
No morphologic changes				Brc1c(NC2=NCCN2)ccc2nccnc12 [brimonidine, brimonidine tartrate]	significantly decreased	moderate miotic effect	58.8%	70.6%	47.1%	58.8%	
grade 1 or 2	1.4 ± 0.6	0.9 ± 0.7	0.9 ± 0.5	C[C@H]1CNCCCN1S(=O)(=O)c1cccc2cncc(F)c12 [ripasudil, ripasudil hydrochloride hydrate]	no change in pupil diameter		100.0%	100.0%	100.0%	100.0%	5 to 15 min

Source: article PMC10329961 (Advances in Therapy, 2023)
